The values that follow come from ChEMBL document CHEMBL1126834, “Chemistry, binding affinities, and behavioral properties of a new class of "antineophobic" mitochondrial DBI receptor complex (mDRC) ligands” (J Med Chem, 1993).

Test [1] deals with T1, Gastrin/cholecystokinin type B receptor (Rattus norvegicus, UniProt P30553).
T1 sequence (P30553 whole entry): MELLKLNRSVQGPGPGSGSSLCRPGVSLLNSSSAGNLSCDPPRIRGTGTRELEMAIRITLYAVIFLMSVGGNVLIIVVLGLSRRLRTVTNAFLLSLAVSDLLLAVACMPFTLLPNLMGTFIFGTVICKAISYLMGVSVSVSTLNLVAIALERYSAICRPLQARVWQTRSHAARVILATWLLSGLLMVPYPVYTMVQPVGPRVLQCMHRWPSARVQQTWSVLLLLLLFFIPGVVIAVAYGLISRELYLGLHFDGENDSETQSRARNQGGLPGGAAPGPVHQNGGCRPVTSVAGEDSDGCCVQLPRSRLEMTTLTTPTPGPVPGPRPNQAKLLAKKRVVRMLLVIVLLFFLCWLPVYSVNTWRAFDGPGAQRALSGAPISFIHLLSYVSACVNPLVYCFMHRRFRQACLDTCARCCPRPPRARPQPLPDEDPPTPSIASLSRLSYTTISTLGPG
The test can be described thus: Inhibitory activity by measuring its ability to displace [3H]L-365260 from cholecystokinin receptor in rat brain. The test is classed as tissue-based.

Test [2] has as its target Adrenergic receptor alpha. The test can be described thus: Inhibitory activity by measuring its ability to displace [3H]clonidine from alpha-adrenergic receptor in rat brain. The test is classed as tissue-based.
In test [3] the target is Adrenergic receptor alpha. Kind of test: Inhibitory activity by measuring its ability to displace [3H]WB-4101 from alpha-adrenergic receptor in rat brain. The test is classed as tissue-based.
Test [4] deals with Opioid receptor (Rattus norvegicus, UniProt P33533+P34975+P33535). Kind of test: Displacement of [3H]naxolone from opiate receptor of rat brain. Background: Loss of bound radioactivity is the signal in a displacement assay; it reports binding, not function.
Test [5] is described as follows: Inhibitory activity by measuring its ability to displace [3H]spiperone from dopamine or serotonin 5-HT-1 receptors in rat brain. The test is classed as tissue-based.
Test [6] deals with GABA-A receptor; anion channel. The test can be described thus: Inhibitory activity at GABA A receptor, measured by the ability to displace [3H]GABA from GABA A receptor in rat brain. The format is tissue-based.
Test [7] concerns the target Translocator protein (Rattus norvegicus, UniProt P16257). The test can be described thus: Binding affinity against mitochondrial DBI complex (peripheral benzodiazepine receptor) using primary cultures of glial cells. An outline of the steps: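 Glia from cerebella of 8-day-old Sprague–Dawley rat pups, trypsin-dissociated and grown 14 days (~95% astroglia). Cells lysed in 50 mM Hepes pH 7.4, 4 μg protein per tube. Incubated with [3H]4'-chlorodiazepam and competitor for 90 min at 4 °C, then filtered. Nonspecific binding defined with 10 μM 4'-chlorodiazepam. Triplicate competition curves; IC50 by nonlinear regression, converted to Ki (Bylund–Yamamura).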

A short description of test [8]: Tested for inhibitory activity by measuring its ability to displace [3H]AMPA from glutamate (non-NMDA) receptor in rat brain. The test is classed as tissue-based.
Test [9] has as its target Serotonin 2 (5-HT2) receptor (Rattus norvegicus). The test can be described thus: Inhibitory activity by measuring its ability to displace [3H]ketanserin from serotonin receptor in rat brain.
A short description of test [10]: Inhibitory activity at GABA B receptor, measured by the ability to displace [3H]baclofen from GABA B receptor in rat brain. The test is classed as tissue-based.
Test [11] deals with GABA-A receptor; anion channel. The test can be described thus: Inhibitory activity at GABA A receptor, measured by the ability to displace [3H]flumazenil from GABA A receptor in rat brain. The test is classed as tissue-based.
Test [12] deals with Sigma receptor (Rattus norvegicus). Kind of test: Tested for inhibitory activity by measuring its ability to displace [3H]3-PPP from sigma receptor in rat brain.
Test [13] has as its target GABA-A receptor; anion channel. Kind of test: Inhibitory activity at GABA A receptor, measured by the ability to displace [3H]zolpidem from GABA A receptor in rat brain. The test is classed as tissue-based.
Test [14] has as its target GABA-A receptor; anion channel. Kind of test: Inhibitory activity at GABA A receptor, measured by the ability to displace [35S]TBPS from GABA A receptor in rat brain. The test is classed as tissue-based.
Test [15] is described as follows: Inhibitory activity by measuring its ability to displace [3H]glycine from glycine receptor in rat brain. The format is tissue-based.
Test [16] deals with Cannabinoid receptor 1 (Rattus norvegicus, UniProt P20272). The test can be described thus: Inhibitory activity, measured by displacement [3H]CP-55940 from cannabinoid receptor (CB1) in rat brain. The test is classed as tissue-based.
Test [17] has as its target Glutamate NMDA receptor. Kind of test: Inhibitory activity by measuring its ability to displace [3H]-MK-801 from glutamate(NMDA) receptor in rat brain. The test is classed as tissue-based.
The target in test [18] is Adrenergic receptor beta (Rattus norvegicus, UniProt P18090+P10608+P26255). The test can be described thus: Inhibitory activity by measuring its ability to displace [125I]pindolol from beta-adrenergic receptor in rat brain. The format is tissue-based.

Bounds are passed on as bounds.

Sequence of Cannabinoid receptor 1 (P20272 whole entry): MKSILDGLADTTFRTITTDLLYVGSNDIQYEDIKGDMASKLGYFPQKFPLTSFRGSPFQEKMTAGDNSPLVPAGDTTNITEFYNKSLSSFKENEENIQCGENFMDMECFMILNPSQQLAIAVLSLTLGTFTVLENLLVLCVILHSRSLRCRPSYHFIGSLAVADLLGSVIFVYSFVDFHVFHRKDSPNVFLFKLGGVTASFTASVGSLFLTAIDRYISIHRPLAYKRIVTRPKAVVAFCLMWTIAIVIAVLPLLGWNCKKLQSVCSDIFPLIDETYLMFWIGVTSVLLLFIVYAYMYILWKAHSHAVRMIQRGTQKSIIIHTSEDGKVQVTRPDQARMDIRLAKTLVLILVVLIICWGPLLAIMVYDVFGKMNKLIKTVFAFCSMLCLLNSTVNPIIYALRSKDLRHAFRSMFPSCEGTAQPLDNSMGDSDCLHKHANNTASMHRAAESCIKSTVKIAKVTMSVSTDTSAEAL
Sequence of Translocator protein (P16257 whole entry, looked up): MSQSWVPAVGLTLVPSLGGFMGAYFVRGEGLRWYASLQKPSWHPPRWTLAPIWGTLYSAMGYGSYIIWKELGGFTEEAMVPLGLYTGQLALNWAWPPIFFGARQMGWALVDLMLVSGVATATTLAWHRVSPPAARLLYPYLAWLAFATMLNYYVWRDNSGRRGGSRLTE

In the case of `CCCN(CCC)C(=O)Cc1c(-c2ccc(F)cc2)[nH]c2ccccc12`, the IC50 in [1], in [2], in [3], in [4], in test [5] and in [6] was above 1000 nM in each case. In addition, the IC50 in [8], in test [9], in [10], in test [11], in [12] and in test [13] was above 1000 nM in each case. In addition, the IC50 in test [14], in test [15], in test [16], in test [17] and in test [18] was above 1000 nM throughout. The Ki in test [7] turned out to be 100 nM.

One may read the IC50 as the concentration needed to halve the response being measured. What is called Ki is the equilibrium dissociation constant of an inhibitor or competing ligand from its target. The low end stands for higher affinity, the high end for lower affinity.
